Measured values: ChEMBL document CHEMBL1142628, “Antineoplastic agents 430. Isolation and structure of cribrostatins 3, 4, and 5 from the republic of maldives cribrochalina species” (2000)
Values after ≈ are worked out from the molar mass of the structure shown. Active and inactive are the calls of the source. No cut-off for these calls is given here.

How the values were obtained:
BXPC-3 = assay: Growth inhibition of human BXPC3 cells; format: functional
OVCAR-3 = assay: Growth inhibition of human OVCAR-3 cells; format: functional
In short: (§1)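 NCI 60-cell-line screen run by the standard NCI protocol. Each test agent ran in quadruplicate, with a top concentration of 10^-5 M and five log-spaced dilutions. GI50 values were averaged and reported as negative log GI50.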

SF-295 [1] = assay: (§2) Growth inhibition of human SF295 cells; format: functional
In short: (§3)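 NCI human tumor cell line panel screen run to the standard NCI protocol. Each compound tested in quadruplicate with a top concentration of 10^-5 M and five log-spaced dilutions. GI50 values were averaged across replicates and reported as negative log GI50.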

NCI-H460 [2] = assay: (§4) Growth inhibition of human NCI-H460 cells; format: functional; in short: as §1
KM-20L2 = assay: Growth inhibition of human KM20L2 cells; format: functional
DU-145 = assay: Growth inhibition of human DU145 cells; format: functional; in short: as §1
P388 = assay: Growth inhibition of mouse P388 cells; format: functional
Candida albicans = assay: Antifungal activity against Candida albicans ATCC 90028 at 100 ug/disk by disk diffusion method; format: functional, organism-based
Cryptococcus neoformans = assay: Antifungal activity against Cryptococcus neoformans ATCC 90112 at 100 ug/disk by disk diffusion method; format: functional, organism-based
Micrococcus luteus = assay: Antibacterial activity against Micrococcus luteus Presque Isle 456 at 100 ug/disk by disk diffusion method; format: functional, organism-based
Staphylococcus aureus = assay: Antibacterial activity against Staphylococcus aureus ATCC 29213 at 100 ug/disk by disk diffusion method; format: functional, organism-based
Enterococcus faecalis = assay: Antibacterial activity against Enterococcus faecalis ATCC 29212 at 100 ug/disk by disk diffusion method; format: functional, organism-based
Bacillus subtilis = assay: Antibacterial activity against Bacillus subtilis Presque Isle 620 at 100 ug/disk by disk diffusion method; format: functional, organism-based
Streptococcus pneumoniae = assay: Antibacterial activity against Streptococcus pneumoniae ATCC 6303 at 100 ug/disk by disk diffusion method; format: functional, organism-based
[3] = system: Stenotrophomonas maltophilia; assay: Antibacterial activity against Stenotrophomonas maltophilia ATCC 13637 at 100 ug/disk by disk diffusion method; format: functional, organism-based
Escherichia coli = assay: Antibacterial activity against Escherichia coli ATCC 25922 at 100 ug/disk by disk diffusion method; format: functional, organism-based
Enterobacter cloacae = assay: Antibacterial activity against Enterobacter cloacae ATCC 13047 at 100 ug/disk by disk diffusion method; format: functional, organism-based
Neisseria gonorrhoeae [4] = assay: Antibacterial activity against Neisseria gonorrhoeae ATCC 49226 by disk diffusion method; format: functional
Neisseria gonorrhoeae [5] = assay: Antibacterial activity against penicillin-resistant Neisseria gonorrhoeae isolate by disk diffusion method; format: functional
CCRF-CEM = assay: Growth inhibition of human CCRF-CEM cells; format: functional; in short: as §1
[6] = Growth inhibition of human HL60(TB) cells; format: functional, HL-60(TB); conditions: HL-60
In short: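 NCI human tumour cell-line panel screen run by the standard NCI protocol. Each compound was tested in quadruplicate, with an upper concentration limit of 10^-5 M and five log-spaced dilutions. GI50 values were averaged and reported as negative log GI50.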

K562 = assay: Growth inhibition of human K562 cells; format: functional; in short: as §1
MOLT-4 = assay: Growth inhibition of human MOLT4 cells; format: functional; in short: as §1
RPMI-8226 = assay: Growth inhibition of human RPMI8226 cells; format: functional; in short: as §1
SR = assay: Growth inhibition of human SR cells; format: functional; in short: as §3
A549 = assay: Growth inhibition of human A549/ATCC cells; format: functional; in short: as §1
HOP-62 = assay: Growth inhibition of human HOP62 cells; format: functional; in short: as §1
HOP-92 = assay: Growth inhibition of human HOP92 cells; format: functional; in short: as §1
NCI-H226 = assay: Growth inhibition of human NCI-H226 cells; format: functional; in short: as §1
NCI-H460 [7] = assay: as §4; format: functional; in short: as §1; remark: listed apart in the source
NCI-H522 = assay: Growth inhibition of human NCI-H522 cells; format: functional; in short: as §1
COLO 205 = assay: Growth inhibition of human COLO205 cells; format: functional; in short: as §1
KM12 = assay: Growth inhibition of human KM12 cells; format: functional; in short: as §1
SW-620 = assay: Growth inhibition of human SW620 cells; format: functional; in short: as §3
SNB-75 = assay: Growth inhibition of human SNB75 cells; format: functional; in short: as §3
U-251 = assay: Growth inhibition of human U251 cells; format: functional; in short: as §3
LOX IMVI = assay: Growth inhibition of human LOX IMVI cells; format: functional; in short: as §1
Malme-3M = assay: Growth inhibition of human MALME-3M cells; format: functional; in short: as §1
SK-MEL-5 = assay: Growth inhibition of human SK-MEL-5 cells; format: functional; in short: as §3
UACC-62 = assay: Growth inhibition of human UACC62 cells; format: functional; in short: as §3
OVCAR-4 = assay: Growth inhibition of human OVCAR4 cells; format: functional; in short: as §1
OVCAR-8 = assay: Growth inhibition of human OVCAR8 cells; format: functional; in short: as §1
786-0 = assay: Growth inhibition of human 786-0 cells; format: functional; in short: as §1
ACHN = assay: Growth inhibition of human ACHN cells; format: functional; in short: as §1
RXF 393 = assay: Growth inhibition of human RXF393 cells; format: functional; in short: as §3
SN12C = assay: Growth inhibition of human SN12C cells; format: functional; in short: as §3
PC-3 = assay: Growth inhibition of human PC3 cells; format: functional; in short: as §1
MCF7 [8] = assay: Growth inhibition of human MCF7 cells; format: functional; in short: as §1
MCF7 [9] = assay: Growth inhibition of human adriamycin-resistant MCF7 cells; format: functional; in short: as §3
MDA-MB-231 = assay: Growth inhibition of human MDA-MB-231/ATCC cells; format: functional; in short: as §1
Hs-578T = assay: Growth inhibition of human HS578T cells; format: functional; in short: as §1
MDA-MB-435 = assay: Growth inhibition of human MDA-MB-435 cells; format: functional; in short: as §1
MDA-N = assay: Growth inhibition of human MDA-N cells; format: functional; in short: as §1
T47D = assay: Growth inhibition of human T47D cells; format: functional; in short: as §3
SF-268 = assay: Growth inhibition of human SF268 cells; format: functional; in short: as §3
SF-295 [10] = assay: as §2; format: functional; in short: as §3; remark: listed apart in the source
SF-539 = assay: Growth inhibition of human SF539 cells; format: functional; in short: as §3

Which GI50 (BXPC-3) does the source give for C/C=C(/C)C(=O)OCc1nccc2c1C(=O)C(N)=C(C)C2=O [CRIBROSTATIN 3] here?
The GI50 was greater than 1 µg/mL.

What about the GI50 (OVCAR-3) of the same compound?
Its GI50 is 0.77 µg/mL (≈ 2.56 µM).

What about the GI50 (SF-295 [1]) of the same compound?
Its GI50 is greater than 1 µg/mL.

What about the GI50 (NCI-H460 [2]) of the same compound?
The GI50 was greater than 1 µg/mL.

And the GI50 (KM-20L2)?
Its GI50 is greater than 1 µg/mL.

And the GI50 (DU-145)?
The GI50 was greater than 1 µg/mL.

What about the GI50 (P388) of the same compound?
Its GI50 is 2.49 µg/mL (≈ 8.29 µM).

And the EC50 (P388; read-out: ED50 (the source's name))?
The EC50 was 2.5 µg/mL (≈ 8.32 µM).

What about the Activity (Candida albicans) of the same compound?
Its Activity is “inactive”.

What about the Activity (Cryptococcus neoformans) of the same compound?
Its Activity is “inactive”.

And the Activity (Micrococcus luteus)?
The Activity was “inactive”.

And the Activity (Staphylococcus aureus)?
Its Activity is “inactive”.

And the Activity (Enterococcus faecalis)?
Its Activity is “inactive”.

And the Activity (Bacillus subtilis)?
The Activity was “inactive”.

And the Activity (Streptococcus pneumoniae)?
Its Activity is “inactive”.

What about the Activity [3] of the same compound?
The Activity was “inactive”.

What about the Activity (Escherichia coli) of the same compound?
The Activity was “inactive”.

And the Activity (Enterobacter cloacae)?
The Activity was “inactive”.

What about the MIC (Neisseria gonorrhoeae [4]) of the same compound?
Its MIC is 0.0975 µg/disc.

What about the MIC (Neisseria gonorrhoeae [5]) of the same compound?
The MIC was 0.39 µg/disc.

And the GI50 (CCRF-CEM)?
Its GI50 is 4.27 µM.

And the GI50 [6]?
The GI50 was 3.09 µM.

And the GI50 (K562)?
Its GI50 is 7.41 µM.

And the GI50 (MOLT-4)?
The GI50 was 4.9 µM.

And the GI50 (RPMI-8226)?
Its GI50 is 8.51 µM.

And the GI50 (SR)?
The GI50 was 3.39 µM.

And the GI50 (A549)?
The GI50 was 3.47 µM.

What about the GI50 (HOP-62) of the same compound?
The GI50 was 5.37 µM.

And the GI50 (HOP-92)?
The GI50 was 9.55 µM.

What about the GI50 (NCI-H226) of the same compound?
The GI50 was 7.08 µM.

What about the GI50 (NCI-H460 [7]) of the same compound?
Its GI50 is 3.02 µM.

And the GI50 (NCI-H522)?
The GI50 was 3.89 µM.

What about the GI50 (COLO 205) of the same compound?
Its GI50 is 5.89 µM.

And the GI50 (KM12)?
The GI50 was 4.9 µM.

What about the GI50 (SW-620) of the same compound?
The GI50 was 3.63 µM.

And the GI50 (SNB-75)?
Its GI50 is 4.79 µM.

And the GI50 (U-251)?
Its GI50 is 3.24 µM.

And the GI50 (LOX IMVI)?
Its GI50 is 4.07 µM.

And the GI50 (Malme-3M)?
The GI50 was 0.617 µM.

And the GI50 (SK-MEL-5)?
The GI50 was 1.1 µM.

What about the GI50 (UACC-62) of the same compound?
Its GI50 is 2.51 µM.

And the GI50 (OVCAR-4)?
Its GI50 is 5.25 µM.

And the GI50 (OVCAR-8)?
Its GI50 is 8.71 µM.

What about the GI50 (786-0) of the same compound?
Its GI50 is 5.89 µM.

What about the GI50 (ACHN) of the same compound?
The GI50 was 9.55 µM.

What about the GI50 (RXF 393) of the same compound?
The GI50 was 4.9 µM.

What about the GI50 (SN12C) of the same compound?
Its GI50 is 6.17 µM.

What about the GI50 (PC-3) of the same compound?
Its GI50 is 2 µM.

And the GI50 (MCF7 [8])?
Its GI50 is 4.68 µM.

And the GI50 (MCF7 [9])?
Its GI50 is 4.57 µM.

And the GI50 (MDA-MB-231)?
Its GI50 is 8.71 µM.

What about the GI50 (Hs-578T) of the same compound?
The GI50 was 6.31 µM.

What about the GI50 (MDA-MB-435) of the same compound?
Its GI50 is 1.82 µM.

What about the GI50 (MDA-N) of the same compound?
Its GI50 is 1.91 µM.

And the GI50 (T47D)?
Its GI50 is 6.46 µM.

What about the GI50 (SF-268) of the same compound?
Its GI50 is 6.31 µM.

And the GI50 (SF-295 [10])?
Its GI50 is 3.63 µM.

What about the GI50 (SF-539) of the same compound?
The GI50 was 4.79 µM.
